# A selection: hits, their analogues and other compounds. The true share with any hit is near 6.1%.
# WT yeast gro inh – growth inhibition of WT strain, primary screen, mitochondrial fusion inhibitor project, WT and mutant strains, chemical genetic; mitochondrial fusion phenotypic screen; inhibition, % at 10 µM; hit rate 2.1% among 190,000; AID 1362, 2008; in the data active = inhibition above about 58%; tested in S. cerevisiae
# RAM network inh – inhibitors of the yeast RAM network, primary screen, dse1pr::URA3 reporter, 5-FOA selection; hit rate 1.8% among 190,000; S. cerevisiae dse1pr::URA3 reporter, 5-FOA growth OD615, 2 d; analog-sensitive cbk1-as2 kinase mutant strain; inhibition, % at 50 µM; AID 868, 2007;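 active = inhibition above a set limit, 3 SD over mean compound inhibition, cut at about 8.4% in these data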;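 note: 0% = DMSO-only wells with no growth and 100% = 10 µM 1-NA-PP1 full growth; inhibition rescues growth on 5-FOA so higher OD means more RAM inhibition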
# hDAT+cocaine – changed hDAT dopamine uptake under cocaine IC80, either direction, primary screen, cocaine antagonist project, cell-based, LLC-PK1 hDAT, [14C]-dopamine uptake, MLSMR. LLC-PK1 hDAT cells, [14C]-dopamine uptake with cocaine IC80; actives deviate in either direction. hit rate 1.3% among 110,000. B-score at 10 µM;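 active = Z score or B-score, a plate-position-corrected score, falls beyond the plate's 99.7% confidence bounds, in either direction; inactive = both scores lie inside the 99.7% bounds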;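 note: scored against the spread of the other compound wells on the same plate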
# Target sequence (Q01959 whole entry, looked up): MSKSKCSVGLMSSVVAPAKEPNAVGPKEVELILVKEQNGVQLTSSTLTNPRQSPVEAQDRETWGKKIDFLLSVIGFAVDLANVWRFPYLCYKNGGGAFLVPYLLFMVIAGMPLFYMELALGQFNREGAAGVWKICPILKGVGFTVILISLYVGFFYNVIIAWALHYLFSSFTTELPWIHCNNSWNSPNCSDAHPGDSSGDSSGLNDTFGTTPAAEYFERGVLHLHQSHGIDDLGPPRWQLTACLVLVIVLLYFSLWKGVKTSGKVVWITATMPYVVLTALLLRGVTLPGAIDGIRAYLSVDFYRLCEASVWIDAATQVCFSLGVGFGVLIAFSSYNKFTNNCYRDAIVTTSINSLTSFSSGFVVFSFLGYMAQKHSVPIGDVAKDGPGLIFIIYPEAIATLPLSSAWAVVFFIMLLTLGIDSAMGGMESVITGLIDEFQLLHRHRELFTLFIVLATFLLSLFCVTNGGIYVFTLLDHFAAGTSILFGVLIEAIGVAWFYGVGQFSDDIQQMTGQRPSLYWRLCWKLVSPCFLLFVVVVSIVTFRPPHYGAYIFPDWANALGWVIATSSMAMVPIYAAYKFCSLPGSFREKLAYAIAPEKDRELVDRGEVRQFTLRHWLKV
# Yeast life ext – compounds extending yeast replicative lifespan, primary screen, S. cerevisiae, OD615 | hit rate 0.68% among 130,000 | AID 775, 2007 | inhibition of the nicotinamide effect, % at 10 µM | S. cerevisiae growth with nicotinamide; deaD strain in restrictive glucose medium;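 active = inhibition above a set limit, placed 3 SD over the median of all compounds, cut at about 26% in these data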;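 note: 0% = nicotinamide-treated wells and 100% = cells grown without nicotinamide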
#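 Measured by: optical density (absorbance) at 615 nm; System: modified budding yeast, DeaD strain; Medium: restrictive CSMM-D dextrose medium; Timing: 4 h preincubation then 48 h treatment at 30 °C.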
# BB579 growth dn – growth inhibitors of yeast BB579 in restrictive medium, primary screen, yeast lifespan-shortening project, S. cerevisiae; hit rate 0.51% among 140,000; inhibition, % at 10 µM; AID 804, 2007; OD615, 48 h;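 active = inhibition above a set limit, 3 SD over the mean compound inhibition, cut at about 44% in these data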
#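 Material: Saccharomyces cerevisiae DeaD strain BB579, replicative lifespan model yeast; buffer or medium: CSMM-D restrictive synthetic medium containing dextrose (glucose); compound: 10 µM single dose, DMSO 0.25%; timing: 48 h compound exposure at 30 °C after 4 h preincubation; signal: turbidity as optical density at 615 nm; benchmarks: positive control amphotericin B 10 µg/mL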
# Measles CPE – compounds protecting cells from measles virus cytopathic effect, primary screen, measles RdRp inhibitor project, single point, MLSMR library, absorbance; Measles virus-infected cells, CPE protection; protection (pct of control), % at 4 µM; hit rate 1.5% among 140,000; AID 841, 2007; in the data active = protection mostly above about 24%, no sharp cut-off; inactive = mostly below about 26%
# Starred values were filed as active, the others as inactive; x = not tested or not shown.
SMILES,WT yeast gro inh,RAM network inh,hDAT+cocaine,Yeast life ext,BB579 growth dn,Measles CPE
O=C(CSc1ncc(C(F)(F)F)cc1Cl)N1CCN(S(=O)(=O)c2ccc(Cl)cc2)CC1,28.4,3.6,x,16.9,-57.0,14.3
COc1ccc(CNC(=O)c2cc(SC)ccc2Cl)cc1OC,x,1.4,x,x,x,x
CCOc1ccc2c(C)cc(=O)oc2c1OCC,12.6,1.7,-0.455,-18.8,-28.4,9.9
O=C(OCC#CCSc1nc2ccccc2o1)c1cc2ccccc2o1,11.7,10.5*,-0.632,x,-47.9,5.4
Cc1ccc(C(=O)NNC(=O)C2CCCN(c3ncccn3)C2)cc1 (stereo unspecified),-1.6,-0.1,6.56*,-14.9,6.4,1.3
C/C(=N\Nc1nc2ccccc2[nH]1)c1cc2ccccc2o1,60.2*,0.2,x,-8.7,-40.7,12.0
C=CCN(C)CC/C=C1\c2ccccc2CSc2ccccc21,10.8,1.9,-0.751,x,-35.4,7.6
COc1ccc(C(=O)Nc2cc(OC)cc(OC)c2)cc1,15.1,0.5,1.72*,-15.1,-16.2,7.3
CCNc1nc(SCCOc2ccc(Cl)cc2Cl)nc(N(C)C)n1,63.8*,2.3,x,x,x,x
c1ccc(CSc2ncnc3c2cnn3Cc2ccccc2)cc1,67.5*,1.2,-0.415,-10.1,2.1,4.0
CC(=O)c1nc(N2C(=O)CC(Cc3ccccc3)C2=O)sc1C (stereo unspecified),-11.2,1.4,x,-2.9,-12.7,8.7
Cc1nc(N2CCN(C(=O)c3ccco3)CC2)c2oc3ccccc3c2n1,x,x,0.677,x,x,x
Oc1cccc(/C=N/N(Cc2ccccc2)c2ccccc2)c1,90.2*,5.9,x,x,x,x
CSC1=NC(C)(C)C=C(/C=C/c2ccc(Cl)cc2)N1,21.4,-0.2,x,x,x,x
O=C(CSc1ccccc1)NCc1cccnc1,26.2,0.5,x,-14.8,-16.0,39.7*
CCOC(=O)CN(C(=O)CSc1nnc(COc2ccc(OC)cc2)n1C)c1ccccc1,-2.6,-1.4,-0.129,-2.8,-23.4,5.5
CC(=O)Nc1ccc(S(=O)(=O)Nc2cccc(NC(=O)c3ccco3)c2)cc1,x,0.7,x,x,x,x
COc1ccc2cc3cc(C(=O)NCCN4CCc5ccccc5C4)sc3nc2c1,58.4*,2.6,x,0.2,-59.1,15.2
COc1ccc(-c2nc(-c3ccccn3)no2)cc1,64.4*,-0.4,x,x,x,x
Nc1nsc2ccccc12,-4.7,0.1,0.0374,-7.7,46.0*,5.5
Cc1ccc2nc(-c3ccc(NS(C)(=O)=O)cc3)cc(-c3ccccc3)c2c1,3.1,-2.3,0.845,-29.7,90.4*,41.9*
COc1ccc(CCNC(=O)C2CC(c3cc(C(F)(F)F)cc(C(F)(F)F)c3)=NO2)cc1 (stereo unspecified),x,x,0.0474,x,x,x
O=C(CSc1nnc(-c2ccco2)n1Cc1ccccc1)c1ccccc1,-10.8,-0.8,3.44*,-5.2,-1.9,16.3
N/C(=N\OC(=O)c1ccc(Cl)cc1Cl)c1ccccc1,8.3,3.5,0.00827,-13.2,95.6*,9.7
Nc1c(CO)nnn1-c1ccccc1,-30.5,-0.1,x,5.9,-5.9,8.1
SMILES,WT yeast gro inh,RAM network inh,hDAT+cocaine,Yeast life ext,BB579 growth dn,Measles CPE
c1cncc(-c2ccnc3ncnn23)c1,-4.2,0.9,x,-5.6,-38.5,11.7
COC(=O)C1=CN(CCOC23CC4CC(CC(C4)C2)C3)C=C(C(=O)OC)C1c1ccsc1,67.8*,5.4,x,x,x,x
CC(=O)N/N=C/c1cc(C(C)C)cc(/C=N/NC(C)=O)c1O,9.3,-1.9,x,x,x,x
CC1=Nc2nc(N3CCCCC3)c(C#N)c3c4c(nc(c23)N1)N(c1ccc(C(C)C)cc1)C(=O)C4,3.3,9.3*,x,4.6,-48.2,6.0
COCCN1Cc2cccc(C(=O)NC(C)c3cccs3)c2C1=O (stereo unspecified),18.8,-0.5,0.0546,1.9,-10.5,19.3
CC1(C)Nc2ccc(O)cc2-c2c1ssc2=S,12.7,1.9,0.53,-6.0,-22.8,2.8
O=c1[nH]c(NCCO)nc2c1C1(CCCC1)Cc1ccccc1-2,8.9,0.7,0.0771,-14.2,-40.3,19.2
COc1cc(C2Nc3c(F)cccc3C3C=CCC32)cc(Br)c1OC (stereo unspecified),11.9,2.7,x,x,x,x
O=C(COc1ccccc1)NNC1=NS(=O)(=O)c2ccccc21,4.6,0.6,x,x,x,x
CCc1cccc(CC)c1NC(=S)Nc1ccccc1,16.0,-1.7,x,x,x,x
COc1ccc(CCc2nnc(CCC(=O)NCc3ccc4ncccc4c3)o2)cc1,-18.5,-1.1,x,x,x,x
CCc1nc2ccccc2c(C(=O)OCC(=O)Nc2cccc(S(=O)(=O)N3CCOCC3)c2)c1C,0.2,2.7,0.234,-17.8,-14.0,10.4
CC(C)(C)NC(=O)NC(=O)COC(=O)c1cc(=O)[nH]c2ccccc12,-5.7,1.6,0.666,-7.0,-3.7,34.5*
CCCC(C)NC(=O)CSc1nc(-c2ccccc2)cn1N (stereo unspecified),-0.7,1.1,x,x,x,x
Cc1cccc(C(=O)NC(C(=O)Nc2nc(-c3ccccn3)cs2)C(C)C)c1 (stereo unspecified),72.5*,1.1,x,x,x,x
OC(CNC1CCCCC1)COCCOc1ccc(Br)cc1 (stereo unspecified),27.6,0.8,x,5.2,16.6,17.8
CSc1ccc(C(=S)N2CCN(Cc3ccccc3)CC2)cc1,53.0,-0.1,-0.518,30.7*,-68.1,1.5
C(=N\NC1=Nc2cccc3cccc1c23)/c1ccccn1,68.3*,0.5,x,x,x,x
COc1ccc(-c2cn3c(C)c(C(=O)N4CCN(c5ccc(OC)cc5)CC4)sc3n2)cc1,5.2,x,x,x,x,x
COc1ccc(-c2csc(N3CCN(c4cc(C)nc5ccccc45)CC3)n2)cc1OC,29.4,1.2,x,x,x,x
CCc1cccc(NC(=O)Cn2cc(C=O)c3ccccc32)c1,-15.9,3.9,x,x,x,x
S=C1NC(c2ccccc2)=CC(c2ccccc2)N1 (stereo unspecified),-4.0,0.0,x,x,x,x
CC(=O)Nc1nc(C2CC2)cc(-c2ccccc2)c1C#N,3.3,-1.2,x,x,x,x
Cc1cccc(C)c1NC(=S)NC(C)CCc1ccccc1 (stereo unspecified),72.9*,0.9,x,-2.7,18.8,10.2
O=C1OC(c2ccc(F)cc2)=C/C1=C\c1ccc([N+](=O)[O-])o1,84.9*,1.4,x,x,x,x
CCCCNC(=O)NC1(C(F)(F)F)Oc2ccccc2O1,-9.2,0.5,-1.88*,-2.6,-37.5,0.5
O=C1Nc2ccccc2N(O)N1c1cc(-c2cccc(Cl)c2)no1,1.1,0.3,0.507,-8.0,-2.4,33.0*
